Measurements taken from ChEMBL document CHEMBL1147539, “Synthesis and biological evaluation of novel, selective, nonsteroidal glucocorticoid receptor antagonists” (Bioorg Med Chem Lett, 2004).
Blank lines part the entries; values can stand above or below the compound they belong to.

Legend:
Glucocorticoid receptor [1] = molecular target: T1, Glucocorticoid receptor (Homo sapiens, UniProt P04150); assay: Displacement of [3H]dexamethasone from human Glucocorticoid receptor (GR); Value ranges from 379-840 nM
T1 sequence (P04150 whole entry): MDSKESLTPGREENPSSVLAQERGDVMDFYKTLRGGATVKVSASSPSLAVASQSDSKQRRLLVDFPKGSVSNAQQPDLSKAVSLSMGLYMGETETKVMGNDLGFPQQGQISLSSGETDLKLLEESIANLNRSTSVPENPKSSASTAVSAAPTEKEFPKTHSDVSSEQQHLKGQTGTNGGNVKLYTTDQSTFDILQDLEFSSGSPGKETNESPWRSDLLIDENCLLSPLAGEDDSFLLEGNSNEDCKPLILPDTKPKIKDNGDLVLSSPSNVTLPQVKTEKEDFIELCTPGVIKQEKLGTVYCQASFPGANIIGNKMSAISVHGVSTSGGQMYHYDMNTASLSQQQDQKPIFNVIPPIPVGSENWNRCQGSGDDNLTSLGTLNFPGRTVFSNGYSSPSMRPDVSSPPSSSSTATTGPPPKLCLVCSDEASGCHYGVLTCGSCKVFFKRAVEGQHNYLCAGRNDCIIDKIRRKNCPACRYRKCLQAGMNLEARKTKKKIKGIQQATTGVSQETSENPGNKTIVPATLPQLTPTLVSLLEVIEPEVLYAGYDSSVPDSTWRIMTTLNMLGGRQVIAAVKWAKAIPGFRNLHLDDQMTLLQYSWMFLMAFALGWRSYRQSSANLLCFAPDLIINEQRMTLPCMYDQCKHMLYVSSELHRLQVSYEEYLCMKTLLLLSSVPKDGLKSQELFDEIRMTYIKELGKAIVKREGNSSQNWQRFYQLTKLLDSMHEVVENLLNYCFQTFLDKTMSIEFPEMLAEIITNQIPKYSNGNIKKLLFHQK
Method in brief: (§1)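 Binding to human GR; IC50 reported as the geometric mean of two experiments (three for some values), each run in duplicate, with the range of the experiments given.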

Glucocorticoid receptor [2] = molecular target: T1, Glucocorticoid receptor; assay: Effect on human Glucocorticoid receptor (GR) in a whole cell assay to measure functional cellular GR-antagonism (GRAF)
Glucocorticoid receptor [3] = molecular target: T1, Glucocorticoid receptor
Glucocorticoid receptor [4] = molecular target: T1, Glucocorticoid receptor; assay: Displacement of [3H]dexamethasone from human Glucocorticoid receptor (GR); Value ranges from 1273-2947 nM; method in brief: as §1
Glucocorticoid receptor [5] = molecular target: T1, Glucocorticoid receptor; assay: Displacement of [3H]dexamethasone from human Glucocorticoid receptor (GR); Value ranges from 39-94 nM
Androgen receptor = molecular target: T2, Androgen receptor (Homo sapiens, UniProt P10275); assay: Displacement of [3H]mibolerone from human Androgen receptor
T2 sequence (P10275 whole entry): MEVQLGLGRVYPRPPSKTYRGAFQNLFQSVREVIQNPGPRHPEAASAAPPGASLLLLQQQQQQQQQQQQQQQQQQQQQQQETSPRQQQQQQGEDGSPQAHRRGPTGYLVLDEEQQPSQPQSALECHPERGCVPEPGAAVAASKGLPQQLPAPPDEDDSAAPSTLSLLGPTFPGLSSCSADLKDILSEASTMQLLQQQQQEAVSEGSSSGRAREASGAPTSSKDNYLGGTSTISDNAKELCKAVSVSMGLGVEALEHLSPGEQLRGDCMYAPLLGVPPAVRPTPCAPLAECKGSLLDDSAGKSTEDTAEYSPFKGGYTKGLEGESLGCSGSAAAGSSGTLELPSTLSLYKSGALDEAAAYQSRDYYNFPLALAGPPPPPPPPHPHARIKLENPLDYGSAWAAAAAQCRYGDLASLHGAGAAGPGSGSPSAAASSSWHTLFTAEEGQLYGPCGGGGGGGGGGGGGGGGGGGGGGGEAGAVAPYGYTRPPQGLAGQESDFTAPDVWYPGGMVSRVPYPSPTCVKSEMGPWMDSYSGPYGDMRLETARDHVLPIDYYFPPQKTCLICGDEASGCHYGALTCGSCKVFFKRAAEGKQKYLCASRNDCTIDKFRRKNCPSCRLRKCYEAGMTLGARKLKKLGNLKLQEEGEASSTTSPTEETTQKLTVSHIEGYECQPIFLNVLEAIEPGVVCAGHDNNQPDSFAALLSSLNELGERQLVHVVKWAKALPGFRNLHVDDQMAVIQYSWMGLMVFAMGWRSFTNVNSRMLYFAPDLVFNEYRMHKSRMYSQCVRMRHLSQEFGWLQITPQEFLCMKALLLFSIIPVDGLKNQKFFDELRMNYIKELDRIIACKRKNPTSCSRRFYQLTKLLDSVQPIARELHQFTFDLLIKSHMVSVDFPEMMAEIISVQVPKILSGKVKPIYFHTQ

Estrogen receptor = molecular target: T3, Estrogen receptor (Homo sapiens, UniProt P03372); assay: Displacement of [3H]estradiol from human estrogen receptor alpha
T3 sequence (P03372 whole entry): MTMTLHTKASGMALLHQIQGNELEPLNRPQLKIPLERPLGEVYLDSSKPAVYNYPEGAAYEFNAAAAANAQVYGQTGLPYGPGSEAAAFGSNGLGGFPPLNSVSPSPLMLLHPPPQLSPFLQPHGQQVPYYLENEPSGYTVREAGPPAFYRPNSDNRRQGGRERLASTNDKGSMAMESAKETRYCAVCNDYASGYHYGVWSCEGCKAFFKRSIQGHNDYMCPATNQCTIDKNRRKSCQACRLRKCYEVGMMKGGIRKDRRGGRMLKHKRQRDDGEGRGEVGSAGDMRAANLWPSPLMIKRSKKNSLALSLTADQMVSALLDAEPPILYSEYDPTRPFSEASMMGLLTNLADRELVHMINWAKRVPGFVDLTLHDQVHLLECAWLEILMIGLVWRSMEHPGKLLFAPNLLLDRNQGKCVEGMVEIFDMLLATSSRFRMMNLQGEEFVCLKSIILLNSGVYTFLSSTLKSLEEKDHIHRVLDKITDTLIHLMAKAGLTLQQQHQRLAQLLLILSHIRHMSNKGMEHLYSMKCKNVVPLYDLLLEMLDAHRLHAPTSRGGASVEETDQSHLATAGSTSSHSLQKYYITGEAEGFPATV
Method in brief: (§2)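 Human steroid receptor (PR, MR, AR, ERα) binding measured by radioligand displacement, with IC50s determined in duplicate. Values without a range come from a single experiment, and values with a range are geometric means of repeat experiments.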

Glucocorticoid receptor [6] = molecular target: T1, Glucocorticoid receptor; assay: Displacement of [3H]dexamethasone from human Glucocorticoid receptor (GR); Value ranges from 2-2 nM
[7] = molecular target: T4, Mineralocorticoid receptor (Homo sapiens, UniProt P08235); assay: Displacement of [3H]aldosterone from human Mineralocorticoid receptor; method in brief: as §2
T4 sequence (P08235 whole entry): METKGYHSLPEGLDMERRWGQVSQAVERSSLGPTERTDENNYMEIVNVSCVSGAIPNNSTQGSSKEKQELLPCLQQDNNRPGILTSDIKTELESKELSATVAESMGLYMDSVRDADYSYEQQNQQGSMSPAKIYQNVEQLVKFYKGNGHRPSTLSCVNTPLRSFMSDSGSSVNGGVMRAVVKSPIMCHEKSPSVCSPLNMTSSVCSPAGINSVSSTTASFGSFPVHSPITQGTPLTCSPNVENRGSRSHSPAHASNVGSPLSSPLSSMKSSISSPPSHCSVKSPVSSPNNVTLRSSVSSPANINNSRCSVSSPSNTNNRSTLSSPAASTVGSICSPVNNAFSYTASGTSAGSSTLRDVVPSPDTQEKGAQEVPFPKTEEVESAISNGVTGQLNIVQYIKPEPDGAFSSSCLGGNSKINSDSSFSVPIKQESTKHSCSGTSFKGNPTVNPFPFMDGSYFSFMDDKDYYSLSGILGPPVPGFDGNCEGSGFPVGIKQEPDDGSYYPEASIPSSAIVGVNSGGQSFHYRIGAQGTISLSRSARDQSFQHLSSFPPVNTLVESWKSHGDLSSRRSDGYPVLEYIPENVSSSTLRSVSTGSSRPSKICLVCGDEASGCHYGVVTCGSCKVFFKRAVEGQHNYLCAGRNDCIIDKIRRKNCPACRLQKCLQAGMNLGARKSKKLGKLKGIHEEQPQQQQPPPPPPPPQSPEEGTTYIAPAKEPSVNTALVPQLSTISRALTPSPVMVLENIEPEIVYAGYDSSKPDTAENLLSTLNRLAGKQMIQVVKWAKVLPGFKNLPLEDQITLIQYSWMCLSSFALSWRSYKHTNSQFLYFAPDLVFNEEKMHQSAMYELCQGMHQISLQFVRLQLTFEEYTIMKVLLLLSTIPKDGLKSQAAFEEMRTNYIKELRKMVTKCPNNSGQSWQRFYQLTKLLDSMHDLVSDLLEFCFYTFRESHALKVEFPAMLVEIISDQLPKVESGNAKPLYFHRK

Glucocorticoid receptor [8] = molecular target: T1, Glucocorticoid receptor; assay: Displacement of [3H]dexamethasone from human Glucocorticoid receptor (GR); Value ranges from 949-1169 nM; method in brief: as §1
Glucocorticoid receptor [9] = molecular target: T1, Glucocorticoid receptor; assay: Displacement of [3H]dexamethasone from human Glucocorticoid receptor (GR); Value ranges from 559-1423 nM; method in brief: as §1
Glucocorticoid receptor [10] = molecular target: T1, Glucocorticoid receptor; assay: Effect on functional cellular GR-antagonism (GRAF) in human Glucocorticoid receptor (GR) expressing cells
Method in brief: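 Whole-cell functional GR antagonism measured in a genetically engineered mammalian cell line expressing GR; IC50 determined from 12-concentration compound curves.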

Glucocorticoid receptor [11] = molecular target: T1, Glucocorticoid receptor; assay: Displacement of [3H]dexamethasone from human Glucocorticoid receptor (GR); Value ranges from 681-974 nM; method in brief: as §1
Glucocorticoid receptor [12] = molecular target: T1, Glucocorticoid receptor; assay: Displacement of [3H]dexamethasone from human Glucocorticoid receptor (GR); Value ranges from 9-12 nM

Compound: CCNc1ccc2c(c1)C(c1ccccc1)Oc1cccc(OC)c1-2 (stereo not given)
IC50 (Glucocorticoid receptor [1]): 564 nM
IC50 (Glucocorticoid receptor [2]): 382 nM

Compound: CCOc1ccc(CC2Oc3cccc(OC)c3-c3ccc(NS(C)(=O)=O)cc32)cc1 (stereo not given)
IC50 (Glucocorticoid receptor [3]): 548 nM

Compound: COc1cccc2c1-c1ccc(N)cc1C(c1ccccc1)O2 (stereo not given)
IC50 (Glucocorticoid receptor [4]): 1940 nM
IC50 (Glucocorticoid receptor [2]): 2020 nM

Compound: COc1cccc2c1-c1ccc(N(C)S(C)(=O)=O)cc1C(c1ccccc1)O2 (stereo not given)
IC50 (Glucocorticoid receptor [8]): 1050 nM
IC50 (Glucocorticoid receptor [2]): 210 nM

Compound: CS(=O)(=O)Nc1ccc2c(c1)C(c1ccccc1)Oc1cccc(O)c1-2 (stereo not given)
IC50 (Glucocorticoid receptor [9]): 892 nM
IC50 (Glucocorticoid receptor [10]): 1810 nM

Compound: COc1cccc2c1-c1ccc(NS(C)(=O)=O)cc1C(c1ccc(Cl)cc1)O2 (stereo not given)
IC50 (Glucocorticoid receptor [12]): 10 nM
IC50 (Glucocorticoid receptor [2]): 129 nM

Continued, values first:

IC50 (Glucocorticoid receptor [5]): 61 nM
IC50 (Glucocorticoid receptor [2]): 388 nM
Compound: CCOC(=O)c1ccc(C2Oc3cccc(OC)c3-c3ccc(NS(C)(=O)=O)cc32)cc1 (stereo not given)

IC50 (Androgen receptor): 8.73 µM
IC50 (Estrogen receptor): > 10 µM
IC50 (Glucocorticoid receptor [2]): 57 nM
IC50 (Glucocorticoid receptor [6]): 2 nM
IC50 [7]: 162 nM
Compound: CS(=O)(=O)Nc1ccc2c(c1)C(c1ccccc1)Oc1cccc(OC(F)F)c1-2 (stereo not given)

IC50 (Glucocorticoid receptor [11]): 812 nM
IC50 (Glucocorticoid receptor [2]): 665 nM
Compound: COc1ccccc1C1Oc2cccc(OC)c2-c2ccc(NS(C)(=O)=O)cc21 (stereo not given)
